# The source made the active and inactive calls. The calls are words filed in the database; no cut-off is given here.
# Columns and labels:
# [1] = molecular target: Mu-type opioid receptor (Homo sapiens) (UniProt P35372); test: Agonist activity at human mu opioid receptor expressed CHO cells assessed as inhibition of [35S]-GTP[gammaS] binding at 10 uM; format: cell-based
# Procedure, shortened: (§1)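 Single-point screen at 10 μM for intrinsic agonist activity in a [³⁵S]GTPγS binding assay, using membranes from CHO cells overexpressing the human μ, κ or δ opioid receptor.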
# [2] = molecular target: Kappa-type opioid receptor (Homo sapiens) (UniProt P41145); test: Agonist activity at human kappa opioid receptor expressed CHO cells assessed as inhibition of [35S]-GTP[gammaS] binding at 10 uM; format: functional, cell-based; procedure, shortened: as §1
# [3] = molecular target: Delta-type opioid receptor (Homo sapiens) (UniProt P41143); test: Agonist activity at human delta opioid receptor expressed CHO cells assessed as inhibition of [35S]-GTP[gammaS] binding at 10 uM; format: functional, cell-based; procedure, shortened: as §1
# [4] = species on record: Mus musculus; test: Analgesic activity in mouse assessed as antagonism of morphine-induced antinociception by writhing test; format: functional
# [5] = species on record: Mus musculus; test: Analgesic activity in mouse assessed as antagonism of U50488-induced antinociception by writhing test; format: functional
# [6] = molecular target: Mu-type opioid receptor (Homo sapiens) (UniProt P35372); test: Antagonist activity at human mu opioid receptor expressed CHO cells assessed as inhibition of [35S]-GTP[gammaS] binding at 10 uM; format: cell-based
# Procedure, shortened: (§2)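 Antagonism of [³⁵S]GTPγS binding stimulated by DAMGO (μ), DPDPE (δ) or U69,593 (κ) in CHO cells expressing the human receptor, tested at 10 μM.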
# [7] = molecular target: Delta-type opioid receptor (Homo sapiens) (UniProt P41143); test: Antagonist activity at human delta opioid receptor expressed CHO cells assessed as inhibition of [35S]-GTP[gammaS] binding at 10 uM; format: functional, cell-based; procedure, shortened: as §2
# [8] = molecular target: Delta-type opioid receptor (Homo sapiens) (UniProt P41143); test: Agonist activity at human delta opioid receptor expressed CHO cells assessed as inhibition of [35S]-GTP[gammaS] binding; format: functional, cell-based
# Procedure, shortened: (§3)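 Agonist concentration–response in a [³⁵S]GTPγS binding assay at human δ receptor in CHO cells, using eight concentrations chosen to define the upper and lower asymptotes. EC₅₀ and Emax were calculated, with Emax given as a percentage of the maximum for DPDPE run on the same plate. Values are mean ± SE from at least three independent experiments.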
# [9] = molecular target: Delta-type opioid receptor (Homo sapiens) (UniProt P41143); test: Agonist activity at human delta opioid receptor expressed CHO cells assessed as inhibition of [35S]-GTP[gammaS] binding relative to DPDPE maximal response; format: functional, cell-based; procedure, shortened: as §3
# [10] = species on record: Homo sapiens; test: Selectivity, ratio of Ke for human delta opioid receptor to ratio of Ke for human kappa opioid receptor
# Procedure, shortened: (§4)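 Agonist-stimulated [³⁵S]GTPγS binding in CHO cells overexpressing the human receptor, stimulated by DAMGO (μ), DPDPE (δ) or U69,593 (κ). Agonist concentration–response curves were run with or without a fixed test concentration, using at least two test concentrations. Ke = [L]/(DR − 1) was calculated only when the agonist EC₅₀ shifted at least 4-fold. Values are mean ± SE from at least three experiments, and selectivity comes from the Ke values.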
# [11] = molecular target: Kappa-type opioid receptor (Homo sapiens) (UniProt P41145); test: Antagonist activity at human kappa opioid receptor expressed CHO cells assessed as inhibition of [35S]-GTP[gammaS] binding at 10 uM; format: functional, cell-based; procedure, shortened: as §2
# [12] = species on record: Homo sapiens; test: Selectivity, ratio of Ke for human mu opioid receptor to ratio of Ke for human kappa opioid receptor; procedure, shortened: as §4
# Chain of Mu-type opioid receptor (Homo sapiens) (P35372 whole entry): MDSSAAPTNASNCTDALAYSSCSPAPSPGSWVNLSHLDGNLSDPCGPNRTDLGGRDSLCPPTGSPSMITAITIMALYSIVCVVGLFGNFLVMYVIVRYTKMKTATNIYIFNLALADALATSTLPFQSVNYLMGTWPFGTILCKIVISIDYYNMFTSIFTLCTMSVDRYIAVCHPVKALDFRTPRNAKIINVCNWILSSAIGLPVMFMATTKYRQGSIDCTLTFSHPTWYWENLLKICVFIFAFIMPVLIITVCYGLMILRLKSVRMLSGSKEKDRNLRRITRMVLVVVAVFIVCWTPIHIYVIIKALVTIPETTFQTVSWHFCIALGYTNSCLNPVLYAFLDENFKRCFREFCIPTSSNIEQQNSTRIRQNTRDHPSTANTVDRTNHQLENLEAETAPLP
# Chain of Delta-type opioid receptor (Homo sapiens) (P41143 whole entry): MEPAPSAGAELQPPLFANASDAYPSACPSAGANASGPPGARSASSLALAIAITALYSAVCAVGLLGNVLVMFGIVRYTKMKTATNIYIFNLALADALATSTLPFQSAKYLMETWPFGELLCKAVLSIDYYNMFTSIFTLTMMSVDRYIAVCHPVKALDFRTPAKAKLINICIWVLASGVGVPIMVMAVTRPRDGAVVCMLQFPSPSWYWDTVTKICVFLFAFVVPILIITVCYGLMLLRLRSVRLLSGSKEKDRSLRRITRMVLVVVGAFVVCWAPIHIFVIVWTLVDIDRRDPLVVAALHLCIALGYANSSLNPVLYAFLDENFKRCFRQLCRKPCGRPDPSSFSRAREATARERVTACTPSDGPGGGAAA
# Chain of Kappa-type opioid receptor (Homo sapiens) (P41145 whole entry): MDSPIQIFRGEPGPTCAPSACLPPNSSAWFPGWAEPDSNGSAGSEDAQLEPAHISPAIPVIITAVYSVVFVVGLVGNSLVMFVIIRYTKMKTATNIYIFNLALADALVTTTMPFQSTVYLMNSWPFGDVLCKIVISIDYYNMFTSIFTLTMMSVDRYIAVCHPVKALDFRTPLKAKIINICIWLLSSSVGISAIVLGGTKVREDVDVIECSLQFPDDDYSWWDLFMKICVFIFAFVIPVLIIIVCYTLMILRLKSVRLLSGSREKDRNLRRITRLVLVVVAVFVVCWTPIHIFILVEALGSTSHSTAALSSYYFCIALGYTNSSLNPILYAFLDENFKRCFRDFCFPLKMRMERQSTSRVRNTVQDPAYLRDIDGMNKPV
Structure (SMILES),Activity [1],Activity [2],Activity [3],Activity [6],Activity [11],further results
C[C@H]1CN(C)CC[C@@]1(C)c1cccc(O)c1,inactive,inactive,inactive,–,–,AD50 [4]: 0.74 mg/kg; AD50 [5]: >5 mg/kg
CN1CCC(c2cccc(O)c2)CC1,inactive,inactive,inactive,inactive,–,Activity [7]: inactive
Oc1cccc(N2CCN(CCCc3ccccc3)CC2)c1,inactive,inactive,inactive,–,–,–
C[C@H]1CN(CCCc2ccccc2)CCN1c1cccc(O)c1,inactive,inactive,inactive,–,–,–
CN1CCC(C)(c2cccc(O)c2)CC1,–,–,–,–,–,ED50 [8]: 8.3 µM; Emax [9]: 64%; ED50 ([4]; Mus musculus): 3.4 mg/kg
Oc1cccc(C2CCN(CCCc3ccccc3)CC2)c1,–,–,–,inactive,inactive,Ratio Ke [10]: 72; Ratio Ke [12]: 13
CC1CN(CCCc2ccccc2)CCC1c1cccc(O)c1 (configuration not stated),–,–,–,inactive,inactive,–
CC1(c2cccc(O)c2)CCN(CCCc2ccccc2)CC1,–,–,–,inactive,inactive,–
CN1CCN(c2cccc(O)c2)CC1,inactive,inactive,inactive,–,inactive,–
C[C@H]1CN(CCCc2ccccc2)CC[C@@]1(C)c1cccc(O)c1,–,–,–,–,–,AD50 [4]: 0.28 mg/kg
C[C@H]1CN(C)CCN1c1cccc(O)c1,inactive,inactive,inactive,–,–,Activity [7]: inactive
CC1CN(C)CCC1c1cccc(O)c1 (configuration not stated),–,–,–,–,–,Activity [7]: inactive

# Source: ChEMBL document CHEMBL3232748, “Effect of the 3- and 4-methyl groups on the opioid receptor properties of N-substituted trans-3,4-dimethyl-4-(3-hydroxyphenyl)piperidines” (2014)
